Laboratory results reported in ChEMBL document CHEMBL1641407, “Imidazo[4,5-d]thiazolo[5,4-b]pyridine based inhibitors of IKK2: synthesis, SAR, PK/PD and activity in a preclinical model of rheumatoid arthritis” (Bioorg Med Chem Lett, 2011).

Key:
[1] = Volume of distribution at steady state in mouse at 2 mg/kg, iv and 10 mg/kg, po; type: ADME, organism-based; conditions: in vivo, read-out: Vdss
[2] = target: Mitogen-activated protein kinase 10 (Homo sapiens) (UniProt P53779); assay: Residual activity at JNK3 at 10 uM relative to control
Mitogen-activated protein kinase 10 (Homo sapiens), sequence (P53779 whole entry): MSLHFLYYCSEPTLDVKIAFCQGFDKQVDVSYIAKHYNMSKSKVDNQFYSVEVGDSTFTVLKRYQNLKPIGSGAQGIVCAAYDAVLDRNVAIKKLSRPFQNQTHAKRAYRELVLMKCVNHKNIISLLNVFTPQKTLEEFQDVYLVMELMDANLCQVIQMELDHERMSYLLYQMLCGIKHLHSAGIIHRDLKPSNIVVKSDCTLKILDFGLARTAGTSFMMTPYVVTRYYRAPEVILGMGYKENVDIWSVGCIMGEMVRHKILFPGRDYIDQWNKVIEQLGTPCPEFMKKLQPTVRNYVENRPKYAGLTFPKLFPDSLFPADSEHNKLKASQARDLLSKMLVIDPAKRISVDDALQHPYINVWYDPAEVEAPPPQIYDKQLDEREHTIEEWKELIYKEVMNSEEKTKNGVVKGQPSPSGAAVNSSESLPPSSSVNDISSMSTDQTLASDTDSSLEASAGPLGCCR

[3] = Mean residence time in rat at 2 mg/kg, iv and 10 mg/kg, po; type: ADME, organism-based; conditions: in vivo
Mus musculus = assay: Antiinflammatory activity in po dosed BALB/c mouse assessed as inhibition of LPS-induced TNFalpha release administered for 5 hrs before LPS challenge measured after 6.5 hrs post dose by ELISA; type: functional, organism-based
Method in brief: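 BALB/c female mice, 6–8 weeks old, n = 7–8 per treatment. Compounds given by oral gavage at 30 and 100 mg/kg in PEG400/HCl/Tween80/water; controls received vehicle alone. Five hours later, E. coli O111:B4 LPS 50 µg/kg ip. Serum collected 90 min after LPS, TNF-α measured by ELISA. Drug exposure sampled 6.5 h post-dose. Mean ± standard error.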

[4] = target: Death-associated protein kinase 2 (Homo sapiens) (UniProt Q9UIK4); assay: Residual activity at DAPK2 at 10 uM relative to control
Death-associated protein kinase 2 (Homo sapiens), sequence (Q9UIK4 whole entry, looked up): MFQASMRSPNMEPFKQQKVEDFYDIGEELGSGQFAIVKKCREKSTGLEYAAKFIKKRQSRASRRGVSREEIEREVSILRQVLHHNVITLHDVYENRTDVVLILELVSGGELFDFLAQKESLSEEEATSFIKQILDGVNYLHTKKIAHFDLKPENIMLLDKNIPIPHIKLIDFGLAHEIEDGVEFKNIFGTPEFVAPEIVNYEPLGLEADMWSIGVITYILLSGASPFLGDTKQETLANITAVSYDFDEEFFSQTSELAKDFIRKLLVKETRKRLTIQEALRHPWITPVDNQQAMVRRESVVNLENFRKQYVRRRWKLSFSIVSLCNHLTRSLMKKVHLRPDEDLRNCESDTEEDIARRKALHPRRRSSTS

[5] = Half life in rat at 2 mg/kg, iv and 10 mg/kg, po; type: ADME, organism-based; conditions: in vivo
Canis familiaris = assay: Total AUC in dog at 2 mg/kg, iv; type: ADME, organism-based, Canis lupus familiaris; design: time AUCmax, dose 2 mg/kg, route intravenous; conditions: in vivo
Method in brief: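 Dogs received the compound intravenously only, in PEG400:water 80:20. Total plasma exposure (AUC_tot) is reported in nM h.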

[6] = Clearance in dog at 2 mg/kg, iv; type: ADME, organism-based, Canis lupus familiaris; design: dose 2 mg/kg, route intravenous; conditions: in vivo
Method in brief: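 Dog pharmacokinetics, iv dosing only, in vehicle PEG400:water 80:20.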

[7] = target: T1, Inhibitor of nuclear factor kappa-B kinase subunit alpha (Homo sapiens, UniProt O15111); assay: Inhibition of IKK1
T1 sequence (O15111 whole entry): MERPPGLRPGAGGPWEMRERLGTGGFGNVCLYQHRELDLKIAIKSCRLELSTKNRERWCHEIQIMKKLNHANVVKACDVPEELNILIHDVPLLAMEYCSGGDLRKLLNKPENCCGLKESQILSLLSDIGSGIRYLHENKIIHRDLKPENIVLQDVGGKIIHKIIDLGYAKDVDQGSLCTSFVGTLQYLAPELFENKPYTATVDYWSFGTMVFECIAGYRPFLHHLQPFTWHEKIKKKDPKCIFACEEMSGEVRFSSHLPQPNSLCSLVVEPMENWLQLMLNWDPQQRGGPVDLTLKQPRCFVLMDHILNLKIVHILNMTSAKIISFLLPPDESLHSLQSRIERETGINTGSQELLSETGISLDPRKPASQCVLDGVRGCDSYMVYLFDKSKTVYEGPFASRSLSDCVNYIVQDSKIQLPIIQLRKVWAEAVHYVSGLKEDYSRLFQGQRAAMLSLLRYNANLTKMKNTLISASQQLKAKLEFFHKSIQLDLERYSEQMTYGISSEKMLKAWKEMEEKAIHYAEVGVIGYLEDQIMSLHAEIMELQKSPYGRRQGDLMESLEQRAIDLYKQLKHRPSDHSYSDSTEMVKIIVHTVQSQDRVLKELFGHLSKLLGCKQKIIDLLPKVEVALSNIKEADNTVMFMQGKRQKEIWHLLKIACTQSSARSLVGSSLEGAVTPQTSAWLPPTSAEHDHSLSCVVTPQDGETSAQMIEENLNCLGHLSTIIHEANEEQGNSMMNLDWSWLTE

[8] = target: T2, Cyclin-G-associated kinase (Homo sapiens) (UniProt O14976); assay: Residual activity at GAK at 10 uM relative to control
T2 sequence (whole entry): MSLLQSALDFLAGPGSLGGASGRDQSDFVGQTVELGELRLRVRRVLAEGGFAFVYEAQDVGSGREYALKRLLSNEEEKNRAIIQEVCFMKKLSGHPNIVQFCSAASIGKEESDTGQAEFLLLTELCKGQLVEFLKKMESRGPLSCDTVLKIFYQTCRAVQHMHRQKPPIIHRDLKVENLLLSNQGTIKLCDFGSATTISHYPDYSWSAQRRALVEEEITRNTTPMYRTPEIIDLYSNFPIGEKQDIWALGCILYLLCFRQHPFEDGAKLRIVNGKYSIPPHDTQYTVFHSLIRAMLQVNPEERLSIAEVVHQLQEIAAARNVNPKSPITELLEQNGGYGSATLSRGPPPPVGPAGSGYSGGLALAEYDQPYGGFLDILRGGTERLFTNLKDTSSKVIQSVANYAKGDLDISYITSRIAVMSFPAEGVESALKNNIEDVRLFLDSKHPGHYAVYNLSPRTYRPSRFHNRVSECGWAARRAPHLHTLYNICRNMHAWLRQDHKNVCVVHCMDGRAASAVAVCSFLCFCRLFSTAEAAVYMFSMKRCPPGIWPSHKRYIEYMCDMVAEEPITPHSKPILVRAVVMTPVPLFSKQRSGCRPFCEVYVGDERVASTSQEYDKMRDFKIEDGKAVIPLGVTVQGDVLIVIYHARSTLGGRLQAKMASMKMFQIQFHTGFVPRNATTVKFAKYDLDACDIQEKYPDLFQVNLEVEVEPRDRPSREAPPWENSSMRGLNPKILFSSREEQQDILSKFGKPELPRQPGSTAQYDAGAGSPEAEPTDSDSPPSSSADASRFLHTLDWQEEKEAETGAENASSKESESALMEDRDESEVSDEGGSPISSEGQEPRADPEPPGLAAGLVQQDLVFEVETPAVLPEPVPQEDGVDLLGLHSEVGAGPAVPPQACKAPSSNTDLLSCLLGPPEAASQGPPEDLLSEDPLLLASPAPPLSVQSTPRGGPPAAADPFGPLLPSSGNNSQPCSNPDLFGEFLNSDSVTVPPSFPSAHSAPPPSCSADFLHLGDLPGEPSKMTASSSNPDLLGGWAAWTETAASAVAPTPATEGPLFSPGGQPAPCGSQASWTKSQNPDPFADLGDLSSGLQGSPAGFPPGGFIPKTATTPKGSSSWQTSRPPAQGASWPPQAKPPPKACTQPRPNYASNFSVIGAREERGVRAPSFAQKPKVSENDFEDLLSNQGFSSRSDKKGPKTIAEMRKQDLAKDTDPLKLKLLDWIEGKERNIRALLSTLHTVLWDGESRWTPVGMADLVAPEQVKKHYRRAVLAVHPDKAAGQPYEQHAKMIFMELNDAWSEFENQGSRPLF

[9] = target: Serine/threonine-protein kinase 16 (Homo sapiens) (UniProt O75716); assay: Residual activity at STK16 at 10 uM relative to control
Serine/threonine-protein kinase 16 (Homo sapiens), sequence (O75716 whole entry): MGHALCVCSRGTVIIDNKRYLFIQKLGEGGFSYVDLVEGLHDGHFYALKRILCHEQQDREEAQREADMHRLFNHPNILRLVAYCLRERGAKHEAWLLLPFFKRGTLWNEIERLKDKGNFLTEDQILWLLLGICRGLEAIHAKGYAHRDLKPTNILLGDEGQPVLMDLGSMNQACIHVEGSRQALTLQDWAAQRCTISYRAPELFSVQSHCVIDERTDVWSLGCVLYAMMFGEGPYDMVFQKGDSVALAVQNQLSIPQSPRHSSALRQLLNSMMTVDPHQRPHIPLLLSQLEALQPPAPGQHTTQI

[10] = Oral bioavailability in rat at 10 mg/kg; type: ADME, organism-based; conditions: in vivo
[11] = Half life in mouse at 2 mg/kg, iv and 10 mg/kg, po; type: ADME, organism-based; conditions: in vivo
[12] = Volume of distribution at steady state in rat at 2 mg/kg, iv and 10 mg/kg, po; type: ADME, organism-based; conditions: in vivo, read-out: Vdss
[13] = Mean residence time in mouse at 2 mg/kg, iv and 10 mg/kg, po; type: ADME, organism-based; conditions: in vivo

CCNc1nc2sc(-c3cccc([C@H](C)NC(C)=O)c3)nc2c2c1ncn2C
Vd [1]: 1.5 L/kg | residual activity [2]: < 10% | MRT [3]: 2.1 h | inhibition (Mus musculus): Dose-dependent effect | residual activity [4]: < 10% | half-life [5]: 0.6 h | AUC (Canis familiaris): 1980 nM | clearance [6]: 43 mL/min/kg | IC50 [7]: 420 nM | residual activity [8]: < 10% | residual activity [9]: < 10% | bioavailability [10]: 88% | half-life [11]: 1.9 h | Vd [12]: 2.3 L/kg | MRT [13]: 2.9 h
